Test results as given in ChEMBL document CHEMBL1123519, “Chemically stable homocinnamyl analogues of the leukotrienes: synthesis and preliminary biological evaluation” (J Med Chem, 1986).
The source made the active and inactive calls. The calls are words filed in the database; no cut-off is given here.

Experiments:
[1] = species on record: Cavia porcellus; assay: Compound was evaluated for its activity in vitro with use of isolated guinea pig tracheal spiral strips in the presence (control ); type: functional; conditions: Trachea
Method in brief: (§1)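 Guinea pig tracheal strips held at 2 g resting tension and stabilized 60 min, with bath fluid changed every 15 min. Contraction to carbachol 30 μM, wash, then restabilized 60 min. Cumulative agonist concentration-response curves were run, with responses expressed as % of carbachol maximum. L-cysteine 3 mM or L-serine borate 45 mM was preincubated 30 min. EC50 was derived by linear regression, and significance by paired t test (p<0.05).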

[2] = species on record: Cavia porcellus; assay: Compound was evaluated for its activity in vitro with use of isolated guinea pig tracheal spiral strips in the presence of L-serine borate (45 mM); type: functional; conditions: Trachea; method in brief: as §1
[3] = species on record: Cavia porcellus; assay: Compound was evaluated for its activity in vitro with use of isolated guinea pig tracheal spiral strips in the presence of L-cysteine (3 mM); type: functional; conditions: Trachea; method in brief: as §1
[4] = species on record: Cavia porcellus; assay: Compound was tested for FPL-55712 sensitivity in the absence of metabolic inhibitors; No sensitivity.; type: functional, organism-based
Method in brief: (§2)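 Guinea pig tracheal strips at 2 g resting tension, stabilized 60 min, carbachol (30 μM) reference contraction, restabilized 60 min. FPL-55712 10 μM was preincubated 30 min before cumulative agonist curves, without metabolic inhibitors. EC50 values were compared with and without antagonist by Student's paired t test (p<0.05). Kb was obtained by the Furchgott method.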

[5] = species on record: Cavia porcellus; assay: Compound was tested for FPL-55712 sensitivity in the absence of metabolic inhibitors; Yes; type: functional, organism-based; method in brief: as §2
[6] = species on record: Cavia porcellus; assay: Compound was tested for inhibition of LTE4 (8 nM)-induced contraction of isolated guinea pig trachea at 10 mM concentration.; type: functional; conditions: in the assay text read “10 µM” for “10 mM”
Method in brief: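 Isolated guinea pig trachea contracted with LTE4 8 nM. Analogue present in the bath, and inhibition of the LTE4 contraction expressed as percent.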

[7] = species on record: Cavia porcellus; assay: Compound was evaluated for its activity in vitro with use of isolated guinea pig tracheal spiral strips in the presence (control ); Not active; type: functional, Trachea; method in brief: as §1

Compound | EC50 [1] [µM] | EC50 [2] [µM] | other results
CCCCC/C=C/c1ccc(C/C=C/[C@H](SCC(NC(=O)CCC(N)C(=O)O)C(=O)NCC(=O)O)[C@H](O)CCCC(=O)O)cc1 (some centres not stated) | 3.82 | 0.451 | 
CCCCCCCc1cccc(C/C=C/[C@H](SC[C@H](N)C(=O)NCC(=O)O)[C@H](O)CCCC(=O)O)c1 |  |  | EC50 [3]: 4.77 µM
CCCCCCOc1ccc(C/C=C/[C@H](SCC(NC(=O)CCC(N)C(=O)O)C(=O)NCC(=O)O)[C@H](O)CCCC(=O)O)cc1 (some centres not stated) | 1.28 | 0.256 | Sensitivity [4]: No sensitivity
CCCCCCOc1cccc(C/C=C/[C@H](SC[C@H](N)C(=O)NCC(=O)O)[C@H](O)CCCC(=O)O)c1 |  |  | Inhibition [6]: 24%; EC50 [7]: Not Active
CCCCCCCc1ccc(C/C=C/[C@H](SCC(NC(=O)CCC(N)C(=O)O)C(=O)NCC(=O)O)[C@H](O)CCCC(=O)O)cc1 (some centres not stated) | 0.574 | 0.0745 | 
CCCCC/C=C\C\C=C/C=C/C=C/[C@@H](SC[C@H](N)C(=O)NCC(=O)O)[C@@H](O)CCCC(=O)O [LEUKOTRIENE D4] | 0.00392 |  | EC50 [3]: 0.000513 µM
CCCCCCCc1ccccc1C/C=C/[C@H](SC[C@H](N)C(=O)NCC(=O)O)[C@H](O)CCCC(=O)O |  |  | EC50 [3]: 1.87 µM
CCCCCCOc1ccccc1C/C=C/[C@H](SC[C@H](N)C(=O)NCC(=O)O)[C@H](O)CCCC(=O)O |  |  | Inhibition [6]: 18%; EC50 [7]: Not Active
CCCCCCCc1ccccc1C/C=C/[C@H](SCC(NC(=O)CCC(N)C(=O)O)C(=O)NCC(=O)O)[C@H](O)CCCC(=O)O (some centres not stated) | 18.6 | 18.4 | 
CCCCCCCc1ccccc1C/C=C/[C@H](SCC(N)C(=O)O)[C@H](O)CCCC(=O)O (some centres not stated) |  |  | Inhibition [6]: 28%
CCCCCCCc1cccc(C/C=C/[C@H](SCC(NC(=O)CCC(N)C(=O)O)C(=O)NCC(=O)O)[C@H](O)CCCC(=O)O)c1 (some centres not stated) | 1.36 | 0.447 | 
CCCCCCCc1ccc(C/C=C/[C@H](SCC(N)C(=O)O)[C@H](O)CCCC(=O)O)cc1 (some centres not stated) | 1.7 |  | 

Now from value to compound, other results behind:

EC50 [1] [µM] | EC50 [2] [µM] | Compound | other results
13 |  | CCCCC/C=C/c1cccc(C/C=C/[C@H](SC[C@H](N)C(=O)NCC(=O)O)[C@H](O)CCCC(=O)O)c1 | 
2.68 |  | CCCCCCCc1ccc(C/C=C\[C@@H](SC[C@H](N)C(=O)NCC(=O)O)[C@@H](O)CCCC(=O)O)cc1 | EC50 [3]: 0.251 µM
9.1 |  | CCCCCCOc1ccc(C/C=C/[C@H](SC[C@H](N)C(=O)NCC(=O)O)[C@H](O)CCCC(=O)O)cc1 | Sensitivity [5]: Active
4.83 |  | CCCCCCCc1cccc(C/C=C/[C@H](SCC(N)C(=O)O)[C@H](O)CCCC(=O)O)c1 (some centres not stated) | 
